The term IC50 denotes the point on the concentration scale where inhibition reaches its midpoint.

The text below walks through data of ChEMBL document CHEMBL4145485, “Design, synthesis, biological evaluation and docking studies of new 3-(4,5-dihydro-1H-pyrazol/isoxazol-5-yl)-2-phenyl-1H-indole derivatives as potent antioxidants and 15-lipoxygenase inhibitors” (Eur J Med Chem, 2018).

Assay [1] can be described thus: Inhibition of soybean 15-LOX using arachidonic acid or linoleic acid as substrate preincubated with enzyme followed by substrate addition up to 5 mins by chromogenic method. Further details: species or system Glycine max. The method, boiled down:
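Kit-based assay: soybean LOX pre-mixed with test compound ([…], in DMSO), started with arachidonic or linoleic acid, shaken at least 5 min. Chromogen added to stop and develop, absorbance at 490–500 nm. Quercetin as positive control, DMSO as 100% activity, buffer as blank. IC50 from non-linear dose-response of % inhibition.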

Assay [2] is described as follows: Antioxidant activity assessed as superoxide dismutase-like activity by measuring inhibition of xanthine oxidase-induced superoxide anion level measured ever 30 secs for 5 mins by NBT reduction assay. It counts as functional. In short, it runs like this:
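Kit-based assay at room temperature in cuvettes: reaction buffer, xanthine and NBT, then test compound ([…]), then xanthine oxidase. A550 read every 30 s from 30 s to 5 min 30 s. Rate per minute compared with a negative control gives % inhibition. IC50 from non-linear dose-response, mean ± SEM of three. Ascorbic acid as reference.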

Assay [3] is described as follows: Antioxidant activity in PBS buffer assessed as NO scavenging activity after 90 mins in presence of sodium nitroprusside by Griess assay. The assay is classed as functional. The method, boiled down:
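Test compound at […] mixed 1:1 with 10 mM sodium nitroprusside in PBS pH 7.4, held 90 min at room temperature. Equal volume of Griess reagent (1% sulphanilamide, 0.1% naphthyl ethylene diamine in 2.5% […]) added, absorbance at 546 nm. Ascorbic acid as positive control, DMSO as blank. IC50 by linear regression, mg/mL, mean ± SD of three.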

Assay [4] is described as follows: Antioxidant activity assessed as inhibition of DPPH radical formation after 30 mins. The assay is classed as functional. The method, boiled down:
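Test compound at […] mixed 1:1 with […], kept dark at room temperature 30 min, absorbance read at 517 nm. Ascorbic acid as positive control, DMSO as blank. % scavenging taken against a no-compound control. IC50 by linear regression of the dose-response, in mg/mL, mean ± SD of three replicates.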
In general terms: Loss of DPPH colour is used to gauge radical scavenging.

Assay [5] in a line: Potency index, ratio of ascorbic acid IC50 to compound IC50 for antioxidant activity assessed as inhibition of DPPH radical. It counts as functional.
For a further assay, the system named is Glycine max. The assay can be described thus: Potency index, ratio of quercetin IC50 to compound IC50 for inhibition of soybean 15-LOX.
Assay [6] can be described thus: Potency index, ratio of ascorbic acid IC50 to compound IC50 for antioxidant activity assessed as superoxide dismutase-like activity by measuring inhibition of xanthine oxidase-induced superoxide anion level. The assay is classed as functional.
The nature of assay [7]: Potency index, ratio of ascorbic acid IC50 to compound IC50 for antioxidant activity in PBS buffer assessed as NO scavenging activity. The assay is classed as functional.

In brackets after ≈: the same amount, converted by molar mass.

The compound `O=c1c(O)c(-c2ccc(O)c(O)c2)oc2cc(O)cc(O)c12` [QUERCETIN] came in with an IC50 in assay [1] of 6.87 µM.

Consider `CN1N=C(c2ccncc2)CC1c1c(-c2ccccc2)[nH]c2ccccc12` (configuration not stated), for which the IC50 in assay [1] was 9.32 µM; in assay [2], 5.41 µM; in assay [3], 37.1 µg/mL; in assay [4], 33.1 µg/mL (≈ 93.9 µM).

For the compound `CC(=O)N1N=C(c2ccncc2)CC1c1c(-c2ccccc2)[nH]c2ccccc12` (configuration not stated), the IC50 turned out to be 8.74 µM in assay [1], 5.47 µM in assay [2], 29.14 µg/mL in assay [3] and 98.54 µg/mL (≈ 259 µM) in assay [4].

As to `CC(=O)N1N=C(c2cccnc2)CC1c1c(-c2ccccc2)[nH]c2ccccc12` (configuration not stated), the IC50 was determined as 4.56 µM in assay [1], 2.57 µM in assay [2], 29.8 µg/mL in assay [3] and 37.97 µg/mL (≈ 99.8 µM) in assay [4].

Take `c1ccc(-c2[nH]c3ccccc3c2C2CC(c3ccncc3)=NN2)cc1` (configuration not stated): the IC50 worked out at 6.54 µM in assay [1], 3.24 µM in assay [2], 20.99 µg/mL in assay [3] and 15.83 µg/mL (≈ 46.8 µM) in assay [4].

As to `O=C1O[C@H]([C@@H](O)CO)C(O)=C1O` [ASCORBIC ACID], the IC50 was 3.54 µM in assay [2], 24.5 µg/mL in assay [3] and 23.4 µg/mL (≈ 133 µM) in assay [4].

In the case of `c1ccc(-c2[nH]c3ccccc3c2C2CC(c3cccs3)=NN2)cc1` (configuration not stated), the IC50 amounted to 9.41 µM in assay [1], 6.51 µM in assay [2], 24.04 µg/mL in assay [3] and 18.3 µg/mL (≈ 53.3 µM) in assay [4].

Take `c1ccc(-c2[nH]c3ccccc3c2C2CC(c3ccncc3)=NO2)cc1` (configuration not stated): the IC50 in assay [1] came out at 4.89 µM; in assay [2], 1.87 µM; in assay [3] it was 70.5 µg/mL; in assay [4], 59.94 µg/mL (≈ 177 µM).

For the compound `O=C(c1ccccc1)N1N=C(c2cccnc2)CC1c1c(-c2ccccc2)[nH]c2ccccc12` (configuration not stated), the IC50 in assay [1] is 7.23 µM; in assay [2] it was 4.62 µM; in assay [3], 50.33 µg/mL; in assay [4], 48.21 µg/mL (≈ 109 µM).

Take `c1ccc(-c2[nH]c3ccccc3c2C2CC(c3cccnc3)=NN2)cc1` (configuration not stated): the 50% inhibitory concentration (IC50) came to 3.84 µM in assay [1], 1.78 µM in assay [2], 35.01 µg/mL in assay [3] and 13.61 µg/mL (≈ 40.2 µM) in assay [4]. Moreover, the Ratio IC50 in assay [5] worked out at 1.7; in the assay on Glycine max, 1.8; in assay [6], 2; in assay [7], 0.7.

Consider `O=C(c1ccccc1)N1N=C(c2ccncc2)CC1c1c(-c2ccccc2)[nH]c2ccccc12` (configuration not stated), for which the IC50 in assay [1] is 5.14 µM; in assay [2] it was 4.27 µM; in assay [3], 52.54 µg/mL; in assay [4], 107.32 µg/mL (≈ 243 µM).

`c1ccc(-c2[nH]c3ccccc3c2C2CC(c3cccnc3)=NO2)cc1` (configuration not stated): the IC50 in assay [1] is 6.71 µM; in assay [2], 3.54 µM; in assay [3], 116.7 µg/mL; in assay [4] it was 60.7 µg/mL (≈ 179 µM).

As to `c1ccc(-c2[nH]c3ccccc3c2C2CC(c3cccs3)=NO2)cc1` (configuration not stated), the IC50 in assay [1] is 7.51 µM; in assay [2], 4.26 µM; in assay [3], 233.4 µg/mL; in assay [4] it was 117.5 µg/mL (≈ 341 µM).
